The record followed here is ChEMBL document CHEMBL2413013, “Triplex-forming ability of oligonucleotides containing 1-aryl-1,2,3-triazole nucleobases linked via a two atom-length spacer” (Bioorg Med Chem, 2013).

The nature of experiment [1]: Binding affinity to hairpin double stranded DNA AT base pair in sodium cacodylate buffer at pH 6.8 assessed as triplex-forming ability measuring melting temperature after by UV melting experiment. Put shortly: (§1)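 TFO and hairpin dsDNA target, each strand at 1.89 μM final, in 10 mM sodium cacodylate (pH 6.8) with 100 mM KCl and 50 mM MgCl₂. Annealed in boiling water, then cooled slowly to 5 °C. Melting was followed at 260 nm from 5 to 90 °C at 0.5 °C/min. Tm was taken by the two-point average method, mean of three independent runs.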

Experiment [2] can be described thus: Binding affinity to hairpin double stranded DNA CG base pair in sodium cacodylate buffer at pH 6.8 assessed as triplex-forming ability measuring melting temperature after by UV melting experiment. Put shortly: as §1
A short description of experiment [3]: Binding affinity to hairpin double stranded DNA GC base pair in sodium cacodylate buffer at pH 6.8 assessed as triplex-forming ability measuring melting temperature after by UV melting experiment. Put shortly:
as §1

A short description of experiment [4]: Binding affinity to hairpin double stranded DNA TA base pair in sodium cacodylate buffer at pH 6.8 assessed as triplex-forming ability measuring melting temperature after by UV melting experiment. Put shortly: as §1

As for `Cc1cn([C@H]2C[C@H](O[PH](OCCC#N)(OC[C@H]3O[C@@H](n4cc(C)c(=O)[nH]c4=O)C[C@@H]3O[PH](OCCC#N)(OC[C@H]3O[C@@H](n4cc(C)c(=O)[nH]c4=O)C[C@@H]3O[PH](OCCC#N)(OC[C@H]3O[C@@H](n4cc(C)c(=O)[nH]c4=O)C[C@@H]3O[PH](OCCC#N)(OC[C@H]3O[C@@H](n4cc(C)c(=O)[nH]c4=O)C[C@@H]3O[PH](OCCC#N)(OC(C)[C@H]3O[C@@H](N4C=CC(N)=N[C@@H]4O)C[C@@H]3O[PH](OCCC#N)(OC[C@H]3O[C@@H](n4cc(C)c(=O)[nH]c4=O)C[C@@H]3O[PH](OCCC#N)(OC[C@H]3O[C@@H](OCc4cn(-c5cccc(C(N)=O)c5)nn4)C[C@@H]3OP(=O)(O)OC[C@H]3O[C@@H](n4cc(C)c(=O)[nH]c4=O)C[C@@H]3O[PH](OCCC#N)(OC(C)[C@H]3O[C@@H](n4ccc(N)nc4=O)C[C@@H]3O[PH](OCCC#N)(OC[C@H]3O[C@@H](n4cc(C)c(=O)[nH]c4=O)C[C@@H]3O[PH](OCCC#N)(OC(C)[C@H]3O[C@@H](n4ccc(N)nc4=O)C[C@@H]3O[PH](OCCC#N)(OC[C@H]3O[C@@H](n4cc(C)c(=O)[nH]c4=O)C[C@@H]3O[PH](OCCC#N)(OC(C)[C@H]3O[C@@H](n4ccc(N)nc4=O)C[C@@H]3O[PH](OCCC#N)(OC[C@H]3O[C@@H](n4cc(C)c(=O)[nH]c4=O)C[C@@H]3O)N(C(C)C)C(C)C)N(C(C)C)C(C)C)N(C(C)C)C(C)C)N(C(C)C)C(C)C)N(C(C)C)C(C)C)N(C(C)C)C(C)C)N(C(C)C)C(C)C)N(C(C)C)C(C)C)N(C(C)C)C(C)C)N(C(C)C)C(C)C)N(C(C)C)C(C)C)N(C(C)C)C(C)C)N(C(C)C)C(C)C)[C@@H](CO)O2)c(=O)[nH]c1=O` (stereo not given in full), the Tm in experiment [1] turned out to be 19 °C; in experiment [2], 23 °C; in experiment [3] it was 20 °C; in experiment [4] it was 19 °C.

Turning to `CC1=CN([C@H]2C[C@H](O[PH](OCCC#N)(OC(C)[C@H]3O[C@@H](n4ccc(N)nc4=O)C[C@@H]3O[PH](OCCC#N)(OC[C@H]3O[C@@H](n4cc(C)c(=O)[nH]c4=O)C[C@@H]3O[PH](OCCC#N)(OC(C)[C@H]3O[C@@H](n4ccc(N)nc4=O)C[C@@H]3O[PH](OCCC#N)(OC[C@H]3O[C@@H](n4cc(C)c(=O)[nH]c4=O)C[C@@H]3O)N(C(C)C)C(C)C)N(C(C)C)C(C)C)N(C(C)C)C(C)C)N(C(C)C)C(C)C)[C@@H](CO[PH](OCCC#N)(O[C@H]3C[C@H](n4ccc(N)nc4=O)O[C@@H]3C(C)O[PH](OCCC#N)(O[C@H]3C[C@H](n4cc(C)c(=O)[nH]c4=O)O[C@@H]3COP(=O)(O)O[C@H]3C[C@H](OCc4cn(-c5ccccc5)nn4)O[C@@H]3CO[PH](OCCC#N)(O[C@H]3C[C@H](n4cc(C)c(=O)[nH]c4=O)O[C@@H]3CO[PH](OCCC#N)(O[C@H]3C[C@H](n4ccc(N)nc4=O)O[C@@H]3C(C)O[PH](OCCC#N)(O[C@H]3C[C@H](n4cc(C)c(=O)[nH]c4=O)O[C@@H]3CO[PH](OCCC#N)(O[C@H]3C[C@H](n4cc(C)c(=O)[nH]c4=O)O[C@@H]3CO[PH](OCCC#N)(O[C@H]3C[C@H](n4cc(C)c(=O)[nH]c4=O)O[C@@H]3CO[PH](OCCC#N)(O[C@H]3C[C@H](n4cc(C)c(=O)[nH]c4=O)O[C@@H]3CO[PH](OCCC#N)(O[C@H]3C[C@H](n4cc(C)c(=O)[nH]c4=O)O[C@@H]3CO)N(C(C)C)C(C)C)N(C(C)C)C(C)C)N(C(C)C)C(C)C)N(C(C)C)C(C)C)N(C(C)C)C(C)C)N(C(C)C)C(C)C)N(C(C)C)C(C)C)N(C(C)C)C(C)C)N(C(C)C)C(C)C)O2)[C@@H](O)NC1=O` (stereo not given in full), the Tm came out at 20 °C in experiment [1], 22 °C in experiment [2], 22 °C in experiment [3] and 20 °C in experiment [4].

As to `Cc1cn([C@H]2C[C@H](O[PH](OCCC#N)(OC[C@H]3O[C@@H](n4cc(C)c(=O)[nH]c4=O)C[C@@H]3O[PH](OCCC#N)(OC[C@H]3O[C@@H](n4cc(C)c(=O)[nH]c4=O)C[C@@H]3O[PH](OCCC#N)(OC[C@H]3O[C@@H](n4cc(C)c(=O)[nH]c4=O)C[C@@H]3O[PH](OCCC#N)(OC[C@H]3O[C@@H](n4cc(C)c(=O)[nH]c4=O)C[C@@H]3O[PH](OCCC#N)(OC(C)[C@H]3O[C@@H](n4ccc(N)nc4=O)C[C@@H]3O[PH](OCCC#N)(OC[C@H]3O[C@@H](n4cc(C)c(=O)[nH]c4=O)C[C@@H]3O[PH](OCCC#N)(OC[C@H]3O[C@@H](CCc4cn(-c5cccc(C(N)=O)c5)nn4)C[C@@H]3OP(=O)(O)OC[C@H]3O[C@@H](n4cc(C)c(=O)[nH]c4=O)C[C@@H]3O[PH](OCCC#N)(OC(C)[C@H]3O[C@@H](n4ccc(N)nc4=O)C[C@@H]3O[PH](OCCC#N)(OC[C@H]3O[C@@H](n4cc(C)c(=O)[nH]c4=O)C[C@@H]3O[PH](OCCC#N)(OC(C)[C@H]3O[C@@H](n4ccc(N)nc4=O)C[C@@H]3O[PH](OCCC#N)(OC[C@H]3O[C@@H](n4cc(C)c(=O)[nH]c4=O)C[C@@H]3O[PH](OCCC#N)(OC(C)[C@H]3O[C@@H](n4ccc(N)nc4=O)C[C@@H]3O[PH](OCCC#N)(OC[C@H]3O[C@@H](n4cc(C)c(=O)[nH]c4=O)C[C@@H]3O)N(C(C)C)C(C)C)N(C(C)C)C(C)C)N(C(C)C)C(C)C)N(C(C)C)C(C)C)N(C(C)C)C(C)C)N(C(C)C)C(C)C)N(C(C)C)C(C)C)N(C(C)C)C(C)C)N(C(C)C)C(C)C)N(C(C)C)C(C)C)N(C(C)C)C(C)C)N(C(C)C)C(C)C)N(C(C)C)C(C)C)[C@@H](CO)O2)c(=O)[nH]c1=O` (stereo not given in full), the Tm in experiment [1] came out at 22 °C; in experiment [2], 25 °C; in experiment [3], 22 °C; in experiment [4], 25 °C.

As for `Cc1cn([C@H]2C[C@H](O[PH](OCCC#N)(OC[C@H]3O[C@@H](n4cc(C)c(=O)[nH]c4=O)C[C@@H]3O[PH](OCCC#N)(OC[C@H]3O[C@@H](n4cc(C)c(=O)[nH]c4=O)C[C@@H]3O[PH](OCCC#N)(OC[C@H]3O[C@@H](n4cc(C)c(=O)[nH]c4=O)C[C@@H]3O[PH](OCCC#N)(OC[C@H]3O[C@@H](n4cc(C)c(=O)[nH]c4=O)C[C@@H]3O[PH](OCCC#N)(OC(C)[C@H]3O[C@@H](n4ccc(N)nc4=O)C[C@@H]3O[PH](OCCC#N)(OC[C@H]3O[C@@H](n4cc(C)c(=O)[nH]c4=O)C[C@@H]3O[PH](OCCC#N)(OC[C@H]3O[C@@H](CCc4cn(-c5ccccc5)nn4)C[C@@H]3OP(=O)(O)OC[C@H]3O[C@@H](n4cc(C)c(=O)[nH]c4=O)C[C@@H]3O[PH](OCCC#N)(OC(C)[C@H]3O[C@@H](n4ccc(N)nc4=O)C[C@@H]3O[PH](OCCC#N)(OC[C@H]3O[C@@H](n4cc(C)c(=O)[nH]c4=O)C[C@@H]3O[PH](OCCC#N)(OC(C)[C@H]3O[C@@H](n4ccc(N)nc4=O)C[C@@H]3O[PH](OCCC#N)(OC[C@H]3O[C@@H](n4cc(C)c(=O)[nH]c4=O)C[C@@H]3O[PH](OCCC#N)(OC(C)[C@H]3O[C@@H](n4ccc(N)nc4=O)C[C@@H]3O[PH](OCCC#N)(OC[C@H]3O[C@@H](n4cc(C)c(=O)[nH]c4=O)C[C@@H]3O)N(C(C)C)C(C)C)N(C(C)C)C(C)C)N(C(C)C)C(C)C)N(C(C)C)C(C)C)N(C(C)C)C(C)C)N(C(C)C)C(C)C)N(C(C)C)C(C)C)N(C(C)C)C(C)C)N(C(C)C)C(C)C)N(C(C)C)C(C)C)N(C(C)C)C(C)C)N(C(C)C)C(C)C)N(C(C)C)C(C)C)[C@@H](CO)O2)c(=O)[nH]c1=O` (stereo not given in full), the Tm in experiment [1] was 21 °C; in experiment [2], 24 °C; in experiment [3], 20 °C; in experiment [4] it was 22 °C.

On to `Cc1cn([C@H]2C[C@H](O[PH](OCCC#N)(OC[C@H]3O[C@@H](n4cc(C)c(=O)[nH]c4=O)C[C@@H]3O[PH](OCCC#N)(OC[C@H]3O[C@@H](n4cc(C)c(=O)[nH]c4=O)C[C@@H]3O[PH](OCCC#N)(OC[C@H]3O[C@@H](n4cc(C)c(=O)[nH]c4=O)C[C@@H]3O[PH](OCCC#N)(OC[C@H]3O[C@@H](n4cc(C)c(=O)[nH]c4=O)C[C@@H]3O[PH](OCCC#N)(OC(C)[C@H]3O[C@@H](n4ccc(N)nc4=O)C[C@@H]3O[PH](OCCC#N)(OC[C@H]3O[C@@H](n4cc(C)c(=O)[nH]c4=O)C[C@@H]3O[PH](OCCC#N)(OC[C@H]3O[C@@H](OCc4cn(-c5ccc(CO)cc5)nn4)C[C@@H]3OP(=O)(O)OC[C@H]3O[C@@H](n4cc(C)c(=O)[nH]c4=O)C[C@@H]3O[PH](OCCC#N)(OC(C)[C@H]3O[C@@H](n4ccc(N)nc4=O)C[C@@H]3O[PH](OCCC#N)(OC[C@H]3O[C@@H](n4cc(C)c(=O)[nH]c4=O)C[C@@H]3O[PH](OCCC#N)(OC(C)[C@H]3O[C@@H](n4ccc(N)nc4=O)C[C@@H]3O[PH](OCCC#N)(OC[C@H]3O[C@@H](n4cc(C)c(=O)[nH]c4=O)C[C@@H]3O[PH](OCCC#N)(OC(C)[C@H]3O[C@@H](n4ccc(N)nc4=O)C[C@@H]3O[PH](OCCC#N)(OC[C@H]3O[C@@H](n4cc(C)c(=O)[nH]c4=O)C[C@@H]3O)N(C(C)C)C(C)C)N(C(C)C)C(C)C)N(C(C)C)C(C)C)N(C(C)C)C(C)C)N(C(C)C)C(C)C)N(C(C)C)C(C)C)N(C(C)C)C(C)C)N(C(C)C)C(C)C)N(C(C)C)C(C)C)N(C(C)C)C(C)C)N(C(C)C)C(C)C)N(C(C)C)C(C)C)N(C(C)C)C(C)C)[C@@H](CO)O2)c(=O)[nH]c1=O` (stereo not given in full), for which the Tm in experiment [1] turned out to be 19 °C; in experiment [2], 22 °C; in experiment [3], 19 °C; in experiment [4], 19 °C.
